# Bioassay records as filed in PubChem BioAssay.
# NF-kB expr up = NF-kB expression increase, human neuronal cells | AID 1239 | fold change at 12.5 µM | NF-kB reporter expression; active compounds read high | actives 1.6% (n = 190,000); in the data active = fold change above about 3.3
# STAT3 act = activators of IL-6 induced STAT3 signaling; U3A cells, IL-6 STAT3-luciferase reporter, luminescence; 100% = signal with IL-6 EC80 alone; activation (% of control), % at 5.6 µM; actives 0.91% (n = 190,000); AID 871;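 active = activation above the screen-wide mean of compound activation plus 3 SD, cut at about 130% in these data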;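 note: 0% = background luminescence of wells with medium and substrate only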
#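 Material: STAT1-lacking human U3A cells, STAT3 luciferase reporter | Benchmarks: IL-6-only wells as 100% reference | Probe or stimulus: IL-6 (33 ng/mL) | Timing: Compound 1 h, then IL-6 6 h at 37 °C | Detection: Luminescence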
# APP 5'UTR act = APP 5'UTR luciferase reporter activation; SH-SY5Y APP 5'UTR luciferase reporter, luminescence; zero percent = DMSO vehicle wells; activation, % at 2 µM; actives 1% (n = 190,000); AID 1276;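 active = activation above a set limit, based on mean plus 3 SD of controls, cut at about 140% in these data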
# STAT1 blocker = inhibitors of IFN-gamma induced STAT1 signaling | AID 920 | NIH 3T3 STAT1-luciferase reporter, luminescence | inhibition, % at 5.5 µM | actives 0.35% (n = 200,000);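 active = inhibition above a set limit, the mean inhibition across all tested compounds plus 3 SD, cut at about 34% in these data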;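 note: 0% = IFN-gamma with DMSO and 100% = IFN-gamma with 300 µM nifuroxazide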
# STAT3 inh = STAT3 signaling inhibition; U3A cells, IL-6 STAT3-luciferase reporter, luminescence; host cell line lacks STAT1; inhibition, % at 5.5 µM; actives 0.89% (n = 190,000);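 active = inhibition above the mean inhibition across all screened compounds plus 3 SD, cut at about 44% in these data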;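 note: 0% = DMSO only wells and 100% = 100 µM nifuroxazide control wells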
# STAT1 act = increases IFN-gamma driven STAT1 reporter signal; activation (% of control), % at 5.5 µM; NIH 3T3 STAT1-luciferase reporter, luminescence; 100% = IFN-gamma alone, no compound; actives 2.6% (n = 200,000);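 active = activation above the screen-wide mean activation plus 3 SD, cut at about 130% in these data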;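 note: raw ratio to IFN-gamma control signal so 100% means no change and 0% no light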
# * marks the source's active call; other numbers are inactive results; . = no result shown. Rows were chosen to be rich in hits. Some 4.9% of all compounds tested hit in one or more screens of this group.
SMILES,NF-kB expr up,STAT3 act,APP 5'UTR act,STAT1 blocker,STAT3 inh,STAT1 act
CNC(=O)c1sc(-c2ccccc2)nc1C,1.6,93,19,-11,14,110
Cn1c2c(c(=O)n(C)c1=O)C(C(F)(F)F)(C(F)(F)F)N=C(c1ccc(Cl)cc1)N2,0.57,31,-51,71*,89*,36
C/C(=N\Nc1ccccn1)c1ccc(C#N)cc1,1.1,88,-16,-4,18,104
O=C(OCC(=O)N1CCc2ccccc21)c1ccccc1,2.4,100,-13,-26,7,124
Cc1[nH]c2ccc(C(=O)N3CCCCC3)cc2c1C,4.2*,109,140*,-51,-8,145*
CC(C)c1cc(C(=O)Nc2cc(Br)ccc2O)no1,7.5*,103,38,-3,-4,102
O=C(NC(=S)N1CCCc2ccccc21)c1ccc(Br)cc1,0.93,133*,4,2,-46,98
Cc1cc(N)n(-c2cc(C)c3ccccc3n2)n1,4.5*,102,137*,-13,3,112
CSc1ccc(CNc2ccccn2)cc1,2,100,41,-32,0,129*
CC(C)(O)C#Cc1ccc(C(=O)NC(CCCNC(N)=O)C(=O)O)s1 (stereo not given),1.1,100,13,-6,10,104
O=C(O)c1cccc(N/N=C/c2ccc(F)c(F)c2)c1,1,107,118,15,0,85
c1ccc(CSc2ccc(-c3ccco3)nn2)cc1,3.9*,86,110,-50,19,145*
C/C(=N/NC(=O)c1ccc2c(c1)OCO2)c1ccc(Br)s1,1.5,97,81,-41,6,136*
O=C(CSc1nc2ccccc2o1)Nc1ccc(N2CCOCC2)c(Cl)c1,1.3,76,194*,6,31,94
O=C(Cc1ccc(F)cc1)Nc1cccc(-c2cn3c(n2)SCC3)c1,0.69,93,-9,-8,13,105
c1ccc(-c2ccc(-c3nc(-c4cccnc4)no3)cc2)cc1,5.3*,98,136*,-39,8,137*
CN(C)S(=O)(=O)c1ccc(C(=O)NCCOc2ccccc2)cc1,2.8,116,.,-41,-16,131*
N/C(=N\OC(=O)c1ccc(Br)cc1)c1ccccc1,9.7*,96,124,-56,14,150*
O=C(CCS(=O)(=O)Cc1ccc(Cl)cc1)NCCc1ccccc1,1.2,105,-2,-9,0,106
CCOC(=O)N1CCN(CC(=O)Nc2c(C(=O)OC)[nH]c3ccccc23)CC1,1,105,13,1,-2,99
COc1ccc(Cl)cc1C(=O)NNC(=O)CSc1nnnn1C,1.2,104,18,-7,3,106
COc1ccc(/C(C)=N/Nc2ccc(F)cc2F)c(O)c1,1.2,92,32,-37,17,133*
COc1cccc(-c2noc(-c3ccc(Cl)nc3)n2)c1,4.9*,144*,124,-58,-35,151*
C=CCc1cccc(C=Nc2cc(Br)ccc2O)c1O,1,97,-16,30,4,72
Cc1occc1C(=O)Nc1ccc(OCc2ccccc2)cc1,3.3,93,119,-32,10,129*
SMILES,NF-kB expr up,STAT3 act,APP 5'UTR act,STAT1 blocker,STAT3 inh,STAT1 act
O=C(COC(=O)c1ccc(CSc2ccc(Cl)cc2)cc1)Nc1ccccc1,0.92,109,14,-3,-16,102
Cc1cccc(NC(=O)c2cnc3sccn3c2=O)c1,5.5*,.,167*,-28,.,124
Cc1ccc(-c2nnn(CC(=O)N(c3ccccc3)C(C(=O)NCC3CCCO3)c3ccc(Cl)cc3)n2)cc1 (stereo not given),1.2,93,-16,-2,15,101
Cc1ccc(Nc2nc(N)nc(CSc3ncccn3)n2)cc1,5.4*,110,104,-33,-12,130*
CCCCNc1nnc(SCC(=O)c2c[nH]c3ccccc23)s1,1.1,127,6,8,-32,93
COCCC1CCCCN1Cc1cn(-c2ccccc2)nc1-c1ccc2c(c1)OCO2 (stereo not given),1,103,24,-3,1,102
CC1(C)Cc2c(sc3nc(-c4ccccc4)n(N)c(=O)c23)CO1,0.69,84,26,-16,22,115
Cc1sc2ncnc(Sc3nnnn3-c3ccccc3)c2c1C,3.9*,94,-5,6,9,95
O=C(NCCCCO)c1ccc2c3c(cccc13)CC2,0.97,102,3,-2,2,100
CCOCC(=O)Nc1cc(C(=O)NCCc2ccccc2)ccc1Cl,1.7,100,65,-35,3,130*
Cc1cc(C)c(NC(=O)COC(=O)CCc2ccc(S(=O)(=O)N3CCCCC3)cc2)c(C)c1,0.94,98,4,2,-2,99
Oc1ccc(/C=N/NC2=NCCCCC2)cc1,1.3,104,-2,-4,-5,104
Cc1cnc(NC(=O)c2ccco2)s1,2.8,111,45,-43,-5,139*
O=C(Nc1nsc(-c2ccccc2)n1)c1ccc(F)cc1,1.6,83,90,-33,28,129*
Cc1ccc(NC(=O)CCn2cnc3ccccc3c2=O)cc1Cl,1.2,93,-2,-34,14,131*
O=C(Nc1ccc2c(c1)CCC2)c1cnc(Cl)c(Cl)c1,3.8*,108,149*,-37,-3,135*
CC1(C)CC(=O)C2=C(C1)N(c1cccc(Cl)c1)C(=O)NC2(C(F)(F)F)C(F)(F)F,1,105,16,-6,-9,106
CC(=O)NNc1nc(-c2ccccc2)cs1,1.3,107,5,-5,-2,103
Cc1ccn2c(C(=O)c3ccc(Cl)cc3)cnc2c1,2,75,165*,-50,34,146*
Cc1ccc(Nc2ncccc2C(N)=O)cc1,3.3,88,82,-30,18,127
NS(=O)(=O)c1ccc(NC(=O)/C=C/c2cn(-c3ccccc3)nc2-c2cccc(Cl)c2)cc1,1,93,-6,-10,15,108
CC(C)c1ccc(NC(=S)NNC(=O)c2cccnc2)cc1,1.6,105,12,-18,0,116
CC(=O)NC(c1ccc(Cl)cc1)c1c(O)ccc2ccc(O)cc12 (stereo not given),0.67,110,-19,-33,-11,130*
CNc1ncc(C(=O)c2ccc(F)cc2)s1,2,107,39,-29,-10,128
Oc1ccccc1CNc1ccc(Br)cn1,5.4*,95,71,-13,10,112
COc1ccc(Br)cc1/C=N/Nc1cccc(C(=O)O)c1,1.8,104,18,-9,-10,108
O=c1[nH]c(N/N=C/c2ccccc2)nc2ccccc12,3,77,140*,-50,31,145*
